Assay results taken from ChEMBL document CHEMBL4033795, “Design, Synthesis, and Structure-Activity Relationship Study of 2-Oxo-3,4-dihydropyrimido[4,5- d]pyrimidines as New Colony Stimulating Factor 1 Receptor (CSF1R) Kinase Inhibitors” (J Med Chem, 2018).

Legend:
[1] = AUC (0 to infinity) in Sprague-Dawley rat at 5 mg/kg, iv measured up to 72 hrs by LC/MS analysis; format: ADME, organism-based; set-up: dose 5 mg/kg, time infinity, route intravenous; settings: in vivo
In short: (§1)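 Male Sprague-Dawley rats, 4–6 weeks old, acclimatised 1 week, were dosed iv at 5 mg/kg or by oral gavage at 25 mg/kg. Vehicle was 2% DMSO, 4% EtOH, 4% castor oil, 90% H2O. Blood was drawn by orbital sinus puncture from 2 min to 72 h into heparinized tubes. Plasma was assayed by LC/MS with propranolol as internal standard. Three animals per group.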

[2] = biological target: Macrophage colony-stimulating factor 1 receptor (Homo sapiens, UniProt P07333); experiment: Inhibition of recombinant human His-tagged CSF1R cytoplasmic domain (538 to 910 residues) expressed in baculovirus using tyr4 peptide as substrate after 1 hr by FRET-based Z'-Lyte assay
Macrophage colony-stimulating factor 1 receptor, sequence (P07333 whole entry, the tested form may be a part): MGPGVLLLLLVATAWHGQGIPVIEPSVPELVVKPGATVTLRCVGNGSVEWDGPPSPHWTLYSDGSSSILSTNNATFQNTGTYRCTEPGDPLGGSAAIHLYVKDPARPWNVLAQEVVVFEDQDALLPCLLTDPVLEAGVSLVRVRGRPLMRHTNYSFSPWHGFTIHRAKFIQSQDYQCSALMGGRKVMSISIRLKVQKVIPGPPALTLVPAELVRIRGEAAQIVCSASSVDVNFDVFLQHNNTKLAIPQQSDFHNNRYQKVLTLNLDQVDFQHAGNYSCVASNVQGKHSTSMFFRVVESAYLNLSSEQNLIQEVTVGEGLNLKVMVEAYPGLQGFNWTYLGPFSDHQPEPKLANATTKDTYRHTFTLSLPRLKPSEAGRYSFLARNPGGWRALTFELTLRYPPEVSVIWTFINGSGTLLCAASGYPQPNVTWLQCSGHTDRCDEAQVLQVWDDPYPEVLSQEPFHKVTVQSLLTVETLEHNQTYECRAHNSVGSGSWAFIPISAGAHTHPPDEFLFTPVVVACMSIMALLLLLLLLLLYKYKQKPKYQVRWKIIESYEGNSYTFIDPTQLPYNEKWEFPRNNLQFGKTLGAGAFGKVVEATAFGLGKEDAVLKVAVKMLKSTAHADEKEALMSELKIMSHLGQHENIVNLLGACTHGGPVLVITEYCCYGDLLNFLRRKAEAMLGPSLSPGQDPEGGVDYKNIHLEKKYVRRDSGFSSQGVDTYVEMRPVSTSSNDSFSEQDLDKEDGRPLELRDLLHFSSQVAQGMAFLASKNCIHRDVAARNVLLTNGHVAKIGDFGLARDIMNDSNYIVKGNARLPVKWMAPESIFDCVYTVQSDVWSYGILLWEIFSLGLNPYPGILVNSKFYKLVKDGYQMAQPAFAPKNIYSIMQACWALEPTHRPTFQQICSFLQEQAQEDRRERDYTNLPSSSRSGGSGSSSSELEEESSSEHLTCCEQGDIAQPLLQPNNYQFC
In short: (§2)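 Z′-Lyte FRET assay with CSF1R or EGFR and 2 μM Tyr4 peptide substrate in 1× kinase buffer. ATP was supplied as a 100 μM solution, a stock and not the final concentration. Compounds were 3-fold serially diluted in DMSO. Reaction ran 1 h at room temperature, followed by 1 h development and a stop reagent. Phospho-peptide, no-ATP and DMSO controls were included. IC50 by curve fitting; mean of at least three independent experiments.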

[3] = Half life in Sprague-Dawley rat at 25 mg/kg administered via oral gavage measured up to 72 hrs by LC/MS analysis; format: ADME, organism-based; settings: in vivo; in short: as §1
[4] = Half life in Sprague-Dawley rat at 5 mg/kg, iv measured up to 72 hrs by LC/MS analysis; format: ADME, organism-based; settings: in vivo; in short: as §1
Homo sapiens = organism: Homo sapiens; experiment: Selectivity ratio of IC50 for recombinant human wild type GST-tagged EGFR cytoplasmic domain (668 to 1210 residues) expressed in baculovirus to IC50 for recombinant human His-tagged CSF1R cytoplasmic domain (538 to 910 residues) expressed in baculovirus; in short: as §2
[5] = biological target: Epidermal growth factor receptor (Homo sapiens, UniProt P00533); experiment: Inhibition of recombinant human wild type GST-tagged EGFR cytoplasmic domain (668 to 1210 residues) expressed in baculovirus using tyr4 peptide as substrate after 1 hr by FRET-based Z'-Lyte assay
Epidermal growth factor receptor, sequence (P00533 whole entry, the tested form may be a part): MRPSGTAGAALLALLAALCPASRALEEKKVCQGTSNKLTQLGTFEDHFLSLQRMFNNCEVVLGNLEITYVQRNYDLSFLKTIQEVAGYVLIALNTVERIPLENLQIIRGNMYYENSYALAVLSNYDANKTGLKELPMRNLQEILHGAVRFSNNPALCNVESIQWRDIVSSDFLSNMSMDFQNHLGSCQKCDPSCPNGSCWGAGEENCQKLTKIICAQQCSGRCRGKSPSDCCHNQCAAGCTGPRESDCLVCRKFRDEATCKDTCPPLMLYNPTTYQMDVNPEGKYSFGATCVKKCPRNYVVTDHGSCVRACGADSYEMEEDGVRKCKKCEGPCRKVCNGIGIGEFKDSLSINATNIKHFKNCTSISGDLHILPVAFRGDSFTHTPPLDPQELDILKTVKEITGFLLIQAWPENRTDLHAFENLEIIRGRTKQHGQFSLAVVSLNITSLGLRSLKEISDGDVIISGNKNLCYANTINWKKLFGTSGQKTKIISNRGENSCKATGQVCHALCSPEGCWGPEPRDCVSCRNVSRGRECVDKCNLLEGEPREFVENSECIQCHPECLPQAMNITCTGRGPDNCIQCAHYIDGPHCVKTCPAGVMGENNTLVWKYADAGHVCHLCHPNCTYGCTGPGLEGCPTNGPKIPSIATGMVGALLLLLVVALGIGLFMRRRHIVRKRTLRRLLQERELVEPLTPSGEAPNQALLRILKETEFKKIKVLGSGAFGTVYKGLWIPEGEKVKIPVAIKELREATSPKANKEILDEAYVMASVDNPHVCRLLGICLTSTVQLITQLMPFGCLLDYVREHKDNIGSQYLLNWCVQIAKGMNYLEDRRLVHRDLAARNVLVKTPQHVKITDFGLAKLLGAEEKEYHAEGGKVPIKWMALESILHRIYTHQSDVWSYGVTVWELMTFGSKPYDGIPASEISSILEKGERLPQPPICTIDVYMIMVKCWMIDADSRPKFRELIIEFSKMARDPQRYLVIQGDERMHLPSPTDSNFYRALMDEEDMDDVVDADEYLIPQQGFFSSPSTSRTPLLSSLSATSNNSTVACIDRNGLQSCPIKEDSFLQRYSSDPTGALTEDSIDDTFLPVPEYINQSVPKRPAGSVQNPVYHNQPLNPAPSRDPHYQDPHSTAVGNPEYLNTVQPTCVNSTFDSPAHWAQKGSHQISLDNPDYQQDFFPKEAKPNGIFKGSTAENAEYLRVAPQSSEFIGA

Rattus norvegicus [6] = experiment: Apparent clearance in Sprague-Dawley rat at 25 mg/kg administered via oral gavage measured up to 72 hrs by LC/MS analysis; format: ADME, organism-based; settings: in vivo, iv, 5 mg/kg, in the assay text read “5 mg/kg administered intravenously” for “25 mg/kg administered via oral gavage”; in short: as §1
Rattus norvegicus [7] = experiment: AUC (0 to infinity) in Sprague-Dawley rat at 25 mg/kg administered via oral gavage measured up to 72 hrs by LC/MS analysis; format: ADME, organism-based; set-up: dose 25 mg/kg, route oral, time infinity; settings: in vivo; in short: as §1
[8] = Oral bioavailability in Sprague-Dawley rat at 25 mg/kg administered via gavage measured up to 72 hrs by LC/MS analysis; format: ADME, organism-based; settings: in vivo; in short: as §1
[9] = Cmax in Sprague-Dawley rat at 25 mg/kg administered via oral gavage measured up to 72 hrs by LC/MS analysis; format: ADME, organism-based; set-up: dose 25 mg/kg, route oral; settings: in vivo; in short: as §1

| Compound | AUC(0-inf) [1] [ng·h/mL] | IC50 [2] [nM] | half-life [3] [h] | half-life [4] [h] | Ratio IC50 (Homo sapiens) | IC50 [5] [nM] | CL(app) (Rattus norvegicus [6]) [mL/min/kg] | AUC (Rattus norvegicus [7]) [ng·h/mL] | bioavailability [8] [%] | Cmax [9] [ng/mL] |
| --- | --- | --- | --- | --- | --- | --- | --- | --- | --- | --- |
| CCC(=O)N1CC[C@H](N2C(=O)N(c3cc(OC)ccc3F)Cc3cnc(Nc4ccc(N5CCN(C)CC5)c(C)c4)nc32)C1 | 1900 | 2 | 1.6 | 2.3 | 99 to 200 | 362 | 44 | 1630 | 17.1 | 396 |
| CCC(=O)N1CC[C@H](N2C(=O)N(c3cc(OC)ccc3Cl)Cc3cnc(Nc4ccc(N5CCN(C)CC5)c(C)c4)nc32)C1 | 2770 | 2.1 | 1.89 | 3.48 |  |  | 30.7 | 5311 | 38.6 | 988 |
